Reference: ChEMBL document CHEMBL4831547, “DNDI-6148: A Novel Benzoxaborole Preclinical Candidate for the Treatment of Visceral Leishmaniasis” (J Med Chem, 2021)

Columns and labels:
[1] = Selectivity index, ratio of CC50 for human MRC5 cells to EC50 for Leishmania infantum MHOM/MA(BE)/67/ITMAP263; assay type: toxicity; details: read-out: Ratio CC50/EC50
[2] = Drug metabolism in rat assessed as M12 metabolite formation; assay type: ADME
[3] = Drug metabolism in mouse assessed as M12 metabolite formation; assay type: ADME
[4] = Drug metabolism in dog assessed as M12 metabolite formation; assay type: ADME, Canis lupus familiaris
[5] = Drug metabolism in human assessed as M12 metabolite formation; assay type: ADME
[6] = Drug metabolism in hamster assessed as M12 metabolite formation; assay type: ADME, Mesocricetus auratus
[7] = Drug metabolism in dog liver microsomes at 10 uM incubated for 60 mins by LC-UV/MS analysis; assay type: ADME, Canis lupus familiaris, Microsome; details: 1 h
Summary of the method: (§1)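 Incubated at 10 μM with liver microsomes (1 mg/mL) from Beagle dog or Sprague-Dawley rat for 60 min. Reactions were stopped by precipitation with formic acid/acetonitrile, and metabolites were identified by LC-UV-MSn (n = 1–2).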

[8] = Drug metabolism in human liver microsomes at 10 uM incubated for 60 mins by LC-UV/MS analysis; assay type: ADME, Microsome; details: 1 h
[9] = Drug metabolism in Sprague-Dawley rat liver microsomes at 10 uM incubated for 60 mins by LC-UV/MS analysis; assay type: ADME, Microsome; details: 1 h; summary of the method: as §1
[10] = Permeability of compound in dog MDCK-MDR1 cells at 2 uM after 150 min by LC-MS/MS analysis; assay type: ADME, cell-based, Canis lupus familiaris; details: mdck-mdr1, 2.5 h
Summary of the method: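 Bidirectional MDCK-MDR1 monolayer permeability. A→B and B→A transport was measured in triplicate over 150 min at 37 °C, 5% CO2, and quantified by LC-MS/MS as analyte/internal standard peak-area ratio.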

[11] = Genotoxicity in Salmonella typhimurium TA98 over 1 to 1000 ug in absence of S9 fraction by Ames test; assay type: toxicity; details: salmonella enterica subsp. enterica serovar typhimurium, dose 1-1000 µg
Summary of the method: (§2)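 Mini-Ames reverse mutation screen in S. typhimurium TA98 and TA100, run with and without induced rat liver S9. Doses were 1.5, 4, 10, 25, 64, 160, 400 and 1000 μg per well. Positive controls were 2-aminoanthracene, 2-nitrofluorene and sodium azide; DMSO was the negative control.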

[12] = Genotoxicity in Salmonella typhimurium TA98 over 1 to 1000 ug in presence of S9 fraction by Ames test; assay type: toxicity, subcellular; details: salmonella enterica subsp. enterica serovar typhimurium, dose 1-1000 µg; summary of the method: as §2
[13] = Genotoxicity in Salmonella typhimurium TA100 over 1 to 1000 ug in absence of S9 fraction by Ames test; assay type: toxicity; details: salmonella enterica subsp. enterica serovar typhimurium, dose 1-1000 µg; summary of the method: as §2
[14] = Genotoxicity in Salmonella typhimurium TA100 over 1 to 1000 ug in presence of S9 fraction by Ames test; assay type: toxicity, subcellular; details: salmonella enterica subsp. enterica serovar typhimurium, dose 1-1000 µg; summary of the method: as §2
[15] = Toxicity in Sprague-Dawley rat at 50 mg/kg administered daily for 14 days; assay type: organism-based; details: in vivo, 336 h, time 14 day
Summary of the method: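 Exploratory 14-day toxicology study with daily dosing in male and female Sprague-Dawley rats.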

[16] = Clearance in human; assay type: ADME

Row | Compound | selectivity ratio [1] | further results
1 | O=C(Nc1ccc2c(c1)B(O)OC2)c1ccc(F)cc1C(F)(F)F | > 24 | 
2 | O=C(Nc1ccc2c(c1)B(O)OC2)c1cn(-c2ccccn2)nn1 | 30 | 
3 | Cc1c(C(=O)Nc2ccc3c(c2)B(O)OC3)cnn1CCC(F)(F)F | > 5 | 
4 | Cc1nn(-c2ccccn2)cc1C(=O)Nc1ccc2c(c1)B(O)OC2 | > 11 | 
5 | O=C(Nc1ccc2c(c1)B(O)OC2)c1cn(-c2ccc(Cl)cc2)nc1C(F)(F)F | 2 | 
6 | Cn1nc(C(=O)Nc2ccc3c(c2)B(O)OC3)cc1-c1ccccn1 | 31 | 
7 | Cc1cccc(-n2ncc(C(=O)Nc3ccc4c(c3)B(O)OC4)c2C)n1 | 25 | 
8 | O=C(Nc1ccc2c(c1)B(O)OC2)c1nnc(-c2ccccn2)o1 | > 32 | 
9 | COc1cccc(-n2ncc(C(=O)Nc3ccc4c(c3)B(O)OC4)c2C)n1 | 31 | 
10 | O=C(Nc1ccc2c(c1)B(O)OC2)c1cn(C2CCOCC2)nc1C(F)(F)F | > 21 | 
11 | O=C(Nc1ccc2c(c1)B(O)OC2)c1cc(-c2ccccn2)n[nH]1 | 8 | 
12 | Cn1nc(-c2ccccn2)cc1C(=O)Nc1ccc2c(c1)B(O)OC2 | > 2 | 
13 | O=C(Nc1ccc2c(c1)B(O)OC2)c1cn(CC(F)(F)F)nc1C(F)(F)F | > 40 | 
14 | O=C(Nc1ccc2c(c1)B(O)OC2)c1cn(-c2ccccn2)nc1C(F)(F)F | 1.6 | 
15 | Cc1c(C(=O)Nc2ccc3c(c2)B(O)OC3)cnn1-c1ccccn1 | 15 | 
16 | O=C(Nc1ccc2c(c1)B(O)OC2)c1cn(CCC(F)(F)F)nc1C(F)(F)F | 38 | 
17 | Cc1cccc(-n2nnc(C(=O)Nc3ccc4c(c3)B(O)OC4)c2C)n1 | > 10 | 
18 | COc1cccc(-n2nnc(C(=O)Nc3ccc4c(c3)B(O)OC4)c2C)n1 | > 80 | 
19 | Cc1c(-c2ccccn2)coc1C(=O)Nc1ccc2c(c1)B(O)OC2 | 37 | Drug metabolism [2]: Metabolite_Detected; Drug metabolism [3]: Metabolite_Detected; Drug metabolism [4]: Metabolite_Detected; Drug metabolism [5]: Metabolite_Detected; Drug metabolism [6]: Metabolite_Detected
20 | Cc1c(C(=O)Nc2ccc3c(c2)B(O)OC3)nnn1-c1cccnc1 | > 1.8 | 
21 | Cc1c(C(=O)Nc2ccc3c(c2)B(O)OC3)nnn1-c1ccccc1 | > 1.7 | 
22 | O=C(Nc1ccc2c(c1)B(O)OC2)c1cn(C2CCC2)nc1C(F)(F)F | 53 | 
23 | O=C(Nc1ccc2c(c1)B(O)OC2)c1cn(C(F)(F)F)nc1C(F)(F)F | > 31 | 
24 | Cc1nn(C2CCC2)cc1C(=O)Nc1ccc2c(c1)B(O)OC2 | > 4 | 
25 | COc1ccccc1-n1cc(C(=O)Nc2ccc3c(c2)B(O)OC3)c(C)n1 | 7.3 | 
26 | Cc1oc(C(=O)Nc2ccc3c(c2)B(O)OC3)cc1-c1ccccn1 | 18 | 
27 | Cc1c(-c2ccccn2)csc1C(=O)Nc1ccc2c(c1)B(O)OC2 | 4 | 
28 | Cc1c(C(=O)Nc2ccc3c(c2)B(O)OC3)nnn1-c1ccccn1 | > 39 | Drug metabolism [7]: Metabolite_Notdetected; Drug metabolism [8]: Metabolite_Notdetected; Drug metabolism [9]: Metabolite_Notdetected; permeability [10]: Permeable; Activity [11]: Non-Toxic; Activity [12]: Non-Toxic; Activity [13]: Non-Toxic; Activity [14]: Non-Toxic; Activity [15]: Non-Toxic; clearance [16]: 1 mL/min/kg
29 | Cc1nn(CCC(F)(F)F)cc1C(=O)Nc1ccc2c(c1)B(O)OC2 | > 11 | 
30 | CCCCCCCCCCCCCCCCOP(=O)([O-])OCC[N+](C)(C)C [MILTEFOSINE] | > 6.2 | 
